Several values for one entry are separate records, joined by “and”; a condition that tells them apart may be missing. Equal values may be shown once.
Key:
[1] = target: T1, Sterol O-acyltransferase 1 (Rattus norvegicus) (UniProt O70536); test: Inhibition of Fu5AH Acyl coenzyme A:cholesterol acyltransferase at the concentration of 10 ug/mL
T1 sequence (whole entry): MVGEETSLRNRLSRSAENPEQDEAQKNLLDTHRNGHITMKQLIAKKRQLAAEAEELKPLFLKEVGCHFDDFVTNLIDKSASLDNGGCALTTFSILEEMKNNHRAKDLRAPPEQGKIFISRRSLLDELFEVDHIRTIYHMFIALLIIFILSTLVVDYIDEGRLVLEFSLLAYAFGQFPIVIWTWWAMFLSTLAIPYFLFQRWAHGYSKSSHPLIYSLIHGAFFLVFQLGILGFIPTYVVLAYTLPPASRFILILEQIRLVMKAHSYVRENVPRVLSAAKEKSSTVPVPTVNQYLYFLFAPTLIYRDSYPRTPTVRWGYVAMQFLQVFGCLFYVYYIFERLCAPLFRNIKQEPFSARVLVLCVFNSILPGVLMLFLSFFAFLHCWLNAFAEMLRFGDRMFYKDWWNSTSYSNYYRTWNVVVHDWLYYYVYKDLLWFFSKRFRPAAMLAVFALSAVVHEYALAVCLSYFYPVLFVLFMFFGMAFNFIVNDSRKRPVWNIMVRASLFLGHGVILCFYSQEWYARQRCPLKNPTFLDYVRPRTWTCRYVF

[2] = target: T2, Sterol O-acyltransferase 1 (Rattus norvegicus, UniProt O70536); test: In vitro inhibition of Fu5AH acyl coenzyme A:cholesterol acyltransferase.
T2 sequence (O70536 whole entry): T1 sequence (whole entry)

Rattus norvegicus [3] = species on record: Rattus norvegicus; test: (§1) Percent control of serum cholesterol in cholesterol; type: functional; parameters: concentration or dose not given beside the values
Outline: (§2)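 Male Sprague-Dawley rats (100–110 g), groups of 10, fed synthetic diet with 1% cholesterol; compound mixed into diet to give the stated daily dose (mg/kg) for 7 days. Serum from jugular bleed under anesthesia; VLDL+LDL separated from HDL by PEG-8000 precipitation in glycine buffer pH 9; values expressed as % of cholesterol-fed control; one-way design, LSD comparison.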

Rattus norvegicus [4] = species on record: Rattus norvegicus; test: as §1; type: functional; parameters: concentration or dose not given beside the values; outline: as §2; remark: listed apart in the source
Rattus norvegicus [5] = species on record: Rattus norvegicus; test: as §1; type: functional; parameters: concentration or dose not given beside the values; outline: as §2; remark: listed apart in the source
Rattus norvegicus [6] = species on record: Rattus norvegicus; test: (§3) The compound was tested for % control of serum cholesterol in cholesterol; type: functional; outline: as §2
Rattus norvegicus [7] = species on record: Rattus norvegicus; test: as §3; type: functional; outline: as §2; remark: listed apart in the source
Rattus norvegicus [8] = species on record: Rattus norvegicus; test: as §3; type: functional; outline: as §2; remark: listed apart in the source
Rattus norvegicus [9] = species on record: Rattus norvegicus; test: as §3; type: functional; outline: as §2; remark: listed apart in the source
Rattus norvegicus [10] = species on record: Rattus norvegicus; test: as §3; type: functional; outline: as §2; remark: listed apart in the source

| SMILES | inhibition [1] [%] | IC50 [2] [µM] | Control (Rattus norvegicus [3]) [%] | Control (Rattus norvegicus [4]) | Control (Rattus norvegicus [5]) [%] | other results |
| --- | --- | --- | --- | --- | --- | --- |
| O=C1c2c(c(=O)n3nc(-c4ccccc4)cc3n2CC2CCCCC2)CN1C1CCCCC1 | 97 | 8.77 | 80 | 111% | 144 | – |
| O=C(Cn1c2c(c(=O)n3nc(-c4ccccc4)cc13)CN(C1CCCCCCC1)C2=O)c1ccccc1 | 68 | – | 100 | 83% | 67 | – |
| O=C1c2c(c(=O)n3nc(-c4ccccc4)cc3n2CSc2ccccc2)CN1C1CCCCC1 | 55 | 22.9 | – | – | – | – |
| CC(C)CC(C)N1Cc2c(n(CC(=O)c3ccccc3)c3cc(-c4ccccc4)nn3c2=O)C1=O (stereo not given) | 85 | 6.4 | 89 | 72% | 57 | – |
| CCCCCCCCCCCCN1Cc2c(n(CC(=O)c3ccccc3)c3cc(-c4ccccc4)nn3c2=O)C1=O | 39 | – | 92 | 91% | 85 | – |
| CCCCCCCC/C=C\CCCCCCCCN1Cc2c(n(CC(=O)c3ccccc3)c3cc(-c4ccccc4)nn3c2=O)C1=O | 1 | – | 86 | 76% | 69 | – |
| COC(=O)Cn1c2c(c(=O)n3nc(-c4ccccc4)cc13)CN(C1CCCCC1)C2=O | 25 | – | 112 | 109% | 109 | – |
| COc1ccc(CN2Cc3c(n(CC(=O)c4ccccc4)c4cc(-c5ccccc5)nn4c3=O)C2=O)cc1 | 10 | – | – | – | – | – |
| O=C1c2c(c(=O)n3nc(-c4ccccc4)cc3n2C/C=C/c2ccccc2)CN1C1CCCCC1 | 75 | 15.5 | – | – | – | – |
| O=C(Cn1c2c(c(=O)n3nc(-c4ccccc4)cc13)CN(C1CCCCCCCCCCC1)C2=O)c1ccccc1 | 39 | – | 92 | 83% | 76 | – |
| O=C1c2c(c(=O)n3nc(-c4ccccc4)cc3n2Cc2ccccc2)CN1C1CCCCC1 | 88 | 7.98 | 97 | 104% | 110 | – |
| O=C1c2c(c(=O)n3ncc(-c4ccccc4)c3n2Cc2ccccc2)CN1C1CCCCC1 | 21 | – | – | – | – | – |
| O=C(Cn1c2c(c(=O)n3nc(-c4ccccc4)cc13)CN(C1CCCCC1)C2=O)c1cccc([N+](=O)[O-])c1 | 87 | 2.74 | 83 | 106% | 126 | – |
| CCCCCCn1c2c(c(=O)n3nc(-c4ccccc4)cc13)CN(C1CCCCC1)C2=O | 48 | – | – | – | – | – |
| CC(c1ccccc1)N1Cc2c(n(CC(=O)c3ccccc3)c3cc(-c4ccccc4)nn3c2=O)C1=O (stereo not given) | 30 | – | 92 | 91% | 90 | – |
| COC(=O)c1ccc(C(=O)Cn2c3c(c(=O)n4nc(-c5ccccc5)cc24)CN(C2CCCCC2)C3=O)cc1 | 1 | – | 99 | 107% | 116 | – |
| O=C1c2c(c(=O)n3nc(-c4ccccc4)cc3n2Cc2ccccc2)CN1c1ccccc1 | 18 | – | – | – | – | – |
| O=C(Cn1c2c(c(=O)n3nc(-c4ccccc4)cc13)CN(Cc1ccccc1)C2=O)c1ccccc1 | 70 | 5.48 | 100 | 100% | 101 | – |
| O=C(Cn1c2c(c(=O)n3nc(-c4ccccc4)cc13)CN(C1CCCCC1)C2=O)c1ccccc1 | 92 | 3.64 | 128 | 97% and 88% | 65 | Control (Rattus norvegicus [6]): 133%; Control (Rattus norvegicus [7]): 97%; Control (Rattus norvegicus [8]): 75%; Control (Rattus norvegicus [9]): 120%; Control (Rattus norvegicus [10]): 84% |
| O=C1c2c(c(=O)n3nc(C4CCCCC4)cc3n2Cc2ccccc2)CN1C1CCCCC1 | 12 | – | 111 | 109% | 106 | – |

| SMILES | inhibition [1] [%] | IC50 [2] [µM] | Control (Rattus norvegicus [3]) [%] | Control (Rattus norvegicus [4]) | Control (Rattus norvegicus [5]) [%] | other results |
| --- | --- | --- | --- | --- | --- | --- |
| CCCCCCN1Cc2c(n(CC(=O)c3ccccc3)c3cc(-c4ccccc4)nn3c2=O)C1=O | 75 | – | 98 | 89% | 86 | – |
| O=C1c2c(c(=O)n3nc(-c4ccccc4)cc3n2CS(=O)(=O)c2ccccc2)CN1C1CCCCC1 | 31 | – | – | – | – | – |
| Cn1c2c(c(=O)n3nc(-c4ccccc4)cc13)CN(C1CCCCC1)C2=O | 13 | – | – | – | – | – |
| O=C(Cn1c2c(c(=O)n3nc(-c4ccccc4)cc13)CN(C1CCCCC1)C2=O)c1ccc(F)cc1 | 88 | 5.16 | 101 | 98% | 95 | – |
| O=C(Cn1c2c(c(=O)n3nc(-c4ccccc4)cc13)CN(C1CC3CCC1C3)C2=O)c1ccccc1 (stereo not given) | 83 | 4.39 | 90 | 75% | 63 | – |
| CN1Cc2c(n(Cc3ccccc3)c3cc(-c4ccccc4)nn3c2=O)C1=O | 8 | – | – | – | – | – |
| O=C1c2c(c(=O)n3nccc3n2Cc2ccccc2)CN1C1CCCCC1 | 25 | – | – | – | – | – |
| COc1ccc(C(=O)Cn2c3c(c(=O)n4nc(-c5ccccc5)cc24)CN(C2CCCCC2)C3=O)cc1 | 52 | – | – | – | – | – |
| CCOC(=O)CCCn1c2c(c(=O)n3nc(-c4ccccc4)cc13)CN(C1CCCCC1)C2=O | 28 | – | – | – | – | – |
| O=C1c2c(c(=O)n3nc(-c4ccccc4)cc3n2Cc2ccccc2)CN1Cc1ccccc1 | 90 | 10.5 | 92 | 105% | 113 | – |
| O=C1c2c(c(=O)n3nc(-c4ccc(O)cc4)cc3n2Cc2ccccc2)CN1C1CCCCC1 | 33 | – | – | – | – | – |
| CCOc1ccc(-c2cc3n(Cc4ccccc4)c4c(c(=O)n3n2)CN(C2CCCCC2)C4=O)cc1 | 75 | – | 93 | 110% | 122 | – |
| O=C1c2c(c(=O)n3nc(-c4ccccc4)cc3n2Cc2ccccc2)CN1C[C@H]1CC[C@H](O)CC1 | 23 | – | 90 | 108% | 128 | – |
| CCCCCCCCCCCCCCCCOc1ccc(C(=O)Cn2c3c(c(=O)n4nc(-c5ccccc5)cc24)CN(C2CCCCC2)C3=O)cc1 | 2 | – | – | – | – | – |
| CC(C)(C)CC(C)(C)N1Cc2c(n(CC(=O)c3ccccc3)c3cc(-c4ccccc4)nn3c2=O)C1=O | 80 | 8.86 | 122 | 107% | 96 | – |
| O=C1c2c(c(=O)n3nc(-c4ccccc4)cc3n2CC(O)c2ccccc2)CN1C1CCCCC1 (stereo not given) | 66 | – | – | – | – | – |
| O=C(CCCn1c2c(c(=O)n3nc(-c4ccccc4)cc13)CN(C1CCCCC1)C2=O)c1ccccc1 | 78 | 13.7 | – | – | – | – |
| CC(C(=O)c1ccccc1)n1c2c(c(=O)n3nc(-c4ccccc4)cc13)CN(C1CCCCC1)C2=O (stereo not given) | 55 | – | – | – | – | – |
| C=CCOc1ccc(-c2cc3n(Cc4ccccc4)c4c(c(=O)n3n2)CN(C2CCCCC2)C4=O)cc1 | 65 | 11.5 | 95 | 94% | 98 | – |
| O=C(Cn1c2c(c(=O)n3nc(-c4ccccc4)cc13)CN(C1CCCCC1)C2=O)c1ccc2ccccc2c1 | 19 | – | – | – | – | – |

Reference: ChEMBL document CHEMBL1125881, “Synthesis and hypocholesterolemic activity of 6,7-dihydro-4H-pyrazolo[1,5-a]pyrrolo[3,4-d]pyrimidine-5,8-diones, novel inhibitors of acylCoA:cholesterol O-acyltransferase” (J Med Chem, 1991)
